SR-BI DiI-HDL act: SR-BI HDL lipid transfer activation; CHO ldlA[mSR-BI] cells, DiI-HDL uptake fluorescence, 3 h; 100 = double the neutral-control signal; 320,000 compounds, 0.096% hits; activation, % at 12.5 µM;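 active = mean replicate activation of at least 60% and every replicate at or above 60%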;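 also: 0% = median plate neutral-control signal and 100% = twice that signal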
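Assay system: CHO ldlA[mSR-BI] cells, LDL receptor-null, SR-BI overexpressing; medium: Ham's F12 with 0.5% BSA, HEPES 25 mM, pH 7.4; also added: DiI-HDL 10 µg/mL; timing: 3 h uptake period with compound, 37 °C; signal: DiI fluorescence, bottom read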
Hep lipid drop: modulators of hepatic lipid droplet formation. 240,000 compounds, 0.4% hits. inhibition, % at 6.5 µM. AML12 mouse hepatocytes, oleate lipid droplets, BODIPY imaging;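 active = lipid droplet intensity inhibited by at least 50%, with more than 500 cells counted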
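material = mouse AML12 hepatocyte cell line, fixed after treatment | also added = 100 µM oleic acid challenge | doses = compound at 6.5 µM only | schedule = overnight exposure | technique = Image-based BODIPY and DAPI two-channel analysis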
SR-BI HDL uptake: mouse SR-BI HDL lipid transfer inhibition; Q61009; ldlA[mSR-BI] CHO cells, DiI-HDL uptake fluorescence, 3 h; inhibition, % at 12.5 µM; 320,000 compounds, 0.96% hits; AID 488896;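 active = mean replicate inhibition of at least 70% and a set share of replicates each scoring 70 or more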;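 also: 0% = median of neutral control wells and 100% = median of positive control wells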
SMARCA2 act: activators of SMARCA2 function | AID 652017 | activation, % at 9.1 µM | 370,000 compounds, 1% hits | MG213 cells, MMTV-luciferase reporter, dexamethasone, overnight; in the data active = activation above about 7.8%;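 also: 0% = vehicle wells and 100% = reference activator wells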
AHR act: activators of human aryl hydrocarbon receptor. AHR-responsive luciferase reporter cells, luminescence. activation, % at 5 µM. 320,000 compounds, 2.5% hits. AID 2796; in the data active = activation above about 47%;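 also: 0% = vehicle wells and 100% = reference agonist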
Target sequence (P35869 whole entry, looked up): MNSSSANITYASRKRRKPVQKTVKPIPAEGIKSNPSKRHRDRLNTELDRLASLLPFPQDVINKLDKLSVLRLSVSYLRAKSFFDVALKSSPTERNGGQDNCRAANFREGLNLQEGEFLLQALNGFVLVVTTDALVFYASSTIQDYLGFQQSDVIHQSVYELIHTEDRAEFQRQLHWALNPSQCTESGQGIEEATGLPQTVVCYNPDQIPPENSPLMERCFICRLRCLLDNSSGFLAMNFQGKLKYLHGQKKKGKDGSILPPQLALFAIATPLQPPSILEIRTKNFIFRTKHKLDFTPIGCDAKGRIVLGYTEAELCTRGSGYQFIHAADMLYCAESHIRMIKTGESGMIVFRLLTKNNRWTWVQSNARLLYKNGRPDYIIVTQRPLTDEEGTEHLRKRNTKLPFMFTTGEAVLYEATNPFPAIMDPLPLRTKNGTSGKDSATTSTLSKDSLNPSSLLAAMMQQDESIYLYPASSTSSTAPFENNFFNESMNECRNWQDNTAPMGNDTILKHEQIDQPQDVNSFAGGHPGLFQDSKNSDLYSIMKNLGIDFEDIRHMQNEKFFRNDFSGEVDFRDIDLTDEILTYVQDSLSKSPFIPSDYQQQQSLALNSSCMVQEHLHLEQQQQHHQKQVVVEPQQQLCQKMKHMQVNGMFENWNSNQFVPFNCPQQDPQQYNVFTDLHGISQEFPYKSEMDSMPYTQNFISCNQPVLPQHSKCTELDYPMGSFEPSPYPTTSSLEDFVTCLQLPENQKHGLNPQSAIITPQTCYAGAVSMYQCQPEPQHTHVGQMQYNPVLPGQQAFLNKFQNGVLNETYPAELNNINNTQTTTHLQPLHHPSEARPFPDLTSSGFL
Yeast superoxide: yeast age-related superoxide inhibition as caloric restriction mimetic; 330,000 compounds, 0.18% hits; AID 2690; superoxide response (% of plate mean), % at 10 µM; S. cerevisiae aged cells, superoxide DHE fluorescence; hits give low values;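 active = superoxide response under a set limit, about three screen SD below normal, cut at about 65% in these data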;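 also: yeast aged for seven days with compound at 30 °C before DHE staining; 100% = average MFI of all compound-treated wells on the plate with controls excluded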
Lipid drop inh: hepatic lipid droplet formation inhibition, confirmed. shares compounds with Hep lipid drop. inhibition, % at 5.2 µM. AML12 mouse hepatocytes, BODIPY lipid droplet imaging; droplets induced with 100 µM oleic acid. 870 compounds, 65% hits;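 active = inhibition of lipid droplet metric at least 50%, with more than 300 cells in each of four replicates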;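 also: plate controls were DMSO with oleic acid for no effect and 5 µM Triacsin-C for full effect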
AML12 cytotox: AML12 hepatocyte cytotoxicity (counter-screen) | 870 compounds, 3% hits | z-score at 5 µM | shares compounds with Hep lipid drop | AML12 mouse hepatocytes, DAPI nuclear morphology cytotoxicity imaging; hits give high values; cells fed 100 µM oleate overnight; in the data active = z-score above about 6.3;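 also: compound exposure lasted overnight at 37 °C before fixation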
AML12 tox conf: AML12 hepatocyte cytotoxicity, confirmed. cytotoxicity, % at 50 µM. shares compounds with Hep lipid drop. 530 tested, under 10 active. AID 463219. AML12 mouse hepatocyte viability, ATP luminescence; cells loaded with 100 µM oleic acid;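 active = cytotoxicity above 50% in each of four replicates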;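 also: compound exposure lasted overnight at 37 °C before the ATP read; 0% = DMSO-treated cells and 100% = wells with no cells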
* marks the source's active call; other numbers are inactive results; / = not tested or not shown. In the library only some 4.3% were active in any assay of this set; here they are far more common.

SMILES	SR-BI DiI-HDL act	Hep lipid drop	SR-BI HDL uptake	SMARCA2 act	AHR act	Yeast superoxide	Lipid drop inh	AML12 cytotox	AML12 tox conf
CCCOC(=O)c1ccc(NC(=O)c2ccc(Br)o2)cc1	-41	74*	41	-2	1	96	82*	-0.94	6
Cc1c(C)c2ccc(OCC(=O)N3CCN(C(=O)C4COc5ccccc5O4)CC3)cc2oc1=O (configuration not stated)	-88	-21	88*	-3	0	107	/	/	/
CCCSC1=C(C#N)C(c2cccs2)C(C(=O)Nc2ccccc2)=C(C)N1 (configuration not stated)	-15	54*	15	-1	6	109	93*	-0.17	-2
O=C(Nc1ccc(Cl)c(Cl)c1)Nc1cc(C(=O)NC2CC2)ccc1Cl	/	-9	/	/	74*	102	/	/	/
COc1cc(/C=N/Nc2ccc(C(F)(F)F)cn2)ccc1O	-12	14	12	1	6	110	/	/	/
CC1(C)CC(=O)C=C(Nc2ccccc2NC(=O)c2cc(F)ccc2F)C1	/	/	/	-4	/	/	/	/	/
Cc1ccc(-c2csc3ncnc(Oc4cccc5ccc(C)nc45)c23)cc1	-21	3	21	-5	0	80	/	/	/
CN(c1ccc(NC(=O)CCc2c[nH]c3ccccc23)cc1)c1ccccn1	/	/	/	-3	/	/	/	/	/
Cc1ccc(NC(=O)C2OCCc3ccccc32)cc1Cl (configuration not stated)	-25	/	25	1	2	92	/	/	/
CCCc1nc2ccccc2c(C(=O)OCC(=O)NCc2ccc3c(c2)OCO3)c1CC	-29	36	29	-3	5	138	/	/	/
Cc1ccc(OCc2nc(C#N)c(NCCCn3ccnc3)o2)cc1	7	/	-7	-6	15	74	/	/	/
COCCCNC(=O)C[C@H]1C[C@@]2(C(=O)OC)C(=C[C@H](COCc3ccccc3)O[C@@H]2C)N(Cc2ccc3c(c2)OCO3)C1=O	/	/	/	1	/	/	/	/	/
Cc1ccc(N=Nc2ccc3ccccc3c2O)cc1	-65	82*	65	-3	53*	100	53	0.11	/
O=C1NC(=O)C(CC(=O)N(Cc2ccco2)C2(C(=O)NC3CCCC3)CCCCC2)N1 (configuration not stated)	16	-19	-16	-2	1	120	/	/	/
CCOc1ccc(CCNC(=O)Cn2cccc2C(=O)c2ccccc2C)cc1OCC	-54	101*	54	4	1	92	109*	0.29	16
CCOC(=O)[C@]12CCCCC/C=C\1N(CCc1ccc(Cl)cc1)C(=O)[C@H]2CC(=O)NCc1cccc(C(F)(F)F)c1	/	/	/	-2	/	/	/	/	/
Cn1cc(Cl)cc(C(=O)Nc2ccccc2)c1=O	/	-4	/	4	28	90	/	/	/
CCOC(=O)C1CCN(C(=O)C2(NC(=O)Nc3ccccc3Cl)CCCCC2)CC1	5	73*	-5	-3	-1	78	101*	0.094	11
CCOc1ccc(-c2nonc2NC(=O)c2ccco2)cc1	19	74*	-19	-2	0	102	93*	-0.94	14
O=S1(=O)N=C(Oc2cccc3ccccc23)c2ccccc21	38	66*	-38	4	16	92	23	-0.32	/
CC(C)n1c(O)c(N=NC(=O)C2COc3ccccc3O2)c2ccccc21 (configuration not stated)	-14	52*	14	-3	58*	111	-1	-1.1	/
O=C(CSc1nnc(-c2ccccc2)n1-c1ccc(Cl)cc1)Nc1ccc(OCc2ccccc2)cc1	/	/	/	0	/	/	/	/	/
CC1CCCCC1NC(=O)C1CCN(S(=O)(=O)N2CCC3(CC2)OCCO3)CC1 (configuration not stated)	14	/	-14	-2	-1	102	/	/	/
